In paper PMC6286650 (EBioMedicine, 2018):
One block for each molecule: values may come before it.

Columns and labels:
actin [1] = test: Hypoxia-induced actin degradation, fluorescence intensity; type: cell-based; conditions: hypoxic group 264
transgelin = transgelin (Homo sapiens, UniProt Q01995); test: Biacore; conditions: Biacore binding to transgelin, 25 °C, CM5 chip, NA = no activity
Summary of the method: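 CM5 chip at 25 °C with PBS-EP running buffer. Transgelin was amine-coupled by EDC/NHS, the same way as actin (0.4 mg/mL in 10 mM phosphate pH 7.4, 12 min, then 1 M ethanolamine pH 8.5; about 4000 RU). Test compound was run over protein and blank channels at 0–25 uM at 20 μL/min. Association 3 min, dissociation 300 s; regeneration with 10 mM glycine-HCl pH 2.5.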

actin [2] = type: biochemical; conditions: actin/transgelin plus compound
F-actin [3] = test: F-actin features in cells; type: cell-based, human; conditions: versus control group
F-actin [4] = test: F-actin fluorescence under actin inhibitor; type: cell-based
transgelin (−/−) mice = test: Isoproterenol-induced myocardial ischemia model in transgelin; type: in vivo; conditions: 10 mg/kg
Summary of the method: (§1)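 Wild-type C57 or cre-lox transgelin knockout C57/BL6 mice, 24 per genotype, were split into normal, model and two treatment groups. Test compound was given orally at 10 mg/kg daily for one week; normal and model groups got saline. On day 5, isoproterenol 3 mg/kg i.p. was given (saline for normal group). After day 7, mice were anaesthetized with chloral hydrate for a three-needle-electrode ECG on a 40–42 °C pad.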

[5] = system: isolated myocardial tissue; test: Stimulation of isolated myocardial tissue
C57 wild type mice = test: Isoproterenol-induced myocardial ischemia model in wild type mice; type: in vivo
Summary of the method: as §1

actin [6] = test: Multi-angle light scattering of actin aggregation; type: biochemical; conditions: in presence of transgelin
CASMCs = test: Cell contraction and F-actin formation in CASMCs; type: cell-based; conditions: 10 μM
Summary of the method: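 Coronary artery smooth muscle cells came from primary culture in DMEM with 10% foetal bovine serum. They were treated with test compound at 10 μM, and relative cell length and F-actin formation were assessed against untreated control.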

HVSMCs = type: cell-based, human; conditions: 10 μM
transgelin and actin = type: binding; conditions: disregarding the effect of SAA
[7] = isoproterenol-treated model group, ISO 3 mg/kg i.p.

Chain of transgelin (Q01995 whole entry): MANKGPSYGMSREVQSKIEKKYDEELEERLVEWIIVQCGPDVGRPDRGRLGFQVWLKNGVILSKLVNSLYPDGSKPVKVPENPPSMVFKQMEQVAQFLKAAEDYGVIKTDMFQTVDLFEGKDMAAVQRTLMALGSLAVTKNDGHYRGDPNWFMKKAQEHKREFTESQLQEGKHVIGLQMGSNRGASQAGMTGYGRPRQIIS

- Kd (transgelin): 7.11 µM
- Protein binding signal of transgelin and actin when SAA was added (transgelin and actin): 1.3 times
SMILES: O=C(/C=C/c1ccc(O)c(O)c1/C=C/c1ccc(O)c(O)c1)O[C@H](Cc1ccc(O)c(O)c1)C(=O)O [SAA, salvianolic acid A]
- Actin fluorescence intensity (actin [1]): 453
- Actin polymerization (actin [2]): marked increase in actin polymerization
- F-actin area, F-actin percentage area, total F-actin length and average F-actin length (F-actin [3]): increased
- F-actin fluorescence intensity (F-actin [4]; co-treatment with vincristine, vincristine alone 139): 373
- CK, CK-MB, AST and LDH levels relative to transgelin (−/−) MI model group (transgelin (−/−) mice): not significantly changed
- Therapeutic effect on myocardial ischemia (transgelin (−/−) mice): no therapeutic effect
- Stimulation effect on isolated myocardial tissue [5]: no stimulation effect
- Heart infarction ratio (C57 wild type mice; 10 mg/kg oral daily for 7 days, wild type MI mice 11.2%): 4%
- Polymerization (aggregation) of actin (actin [6]): further enhanced
- Relative length of CASMCs (CASMCs): declined
- Co-localization of transgelin and actin (HVSMCs; control approximately 57%): 78%
- Average length of VSMCs (HVSMCs; control approximately 90 μm): ~80 μm

- Serum CK level compared to normal group (C57 wild type mice; [7]): 166% ± 14%
- Serum CK-MB level compared to normal group (C57 wild type mice; [7]): 165% ± 24%
- Serum LDH level compared to normal group (C57 wild type mice; [7]): 174% ± 14%
SMILES: CC(C)NCC(O)c1ccc(O)c(O)c1 (stereo not shown) [isoproterenol]
- Serum AST level compared to normal group (C57 wild type mice; [7]): 237% ± 19%

SMILES: CC[C@]1(O)C[C@H]2CN(CCc3c([nH]c4ccccc34)[C@@](C(=O)OC)(c3cc4c(cc3OC)N(C=O)[C@H]3[C@@](O)(C(=O)OC)[C@H](OC(C)=O)[C@]5(CC)C=CCN6CC[C@]43[C@@H]65)C2)C1 [vincristine, reference compound]
- F-actin fluorescence intensity (F-actin [4]; vincristine alone, control 395): 139
